Our source for the IC50 and Activity values is ChEMBL document CHEMBL1152660, “Structural analogues of diosgenyl saponins: synthesis and anticancer activity” (Bioorg Med Chem, 2009).

Active and inactive are the calls of the source. No cut-off for these calls is given here.

In one assay the test system is HeLa (human). In words: Cytotoxicity against human HeLa cells after 72 hrs by MTT assay. In general terms: Tetrazolium dyes change colour on reduction, which living cells bring about.
The test system of another assay is MCF7 (human). As to the kind of experiment: Cytotoxicity against human MCF7 cells after 72 hrs by MTT assay. The conditions noted are these: MCF7, 72 h.
The next assay has as its system MCF7. As to the kind of experiment: Cytotoxicity against human MCF7 cells at 50 uM after 72 hrs by MTT assay. Format: functional. The essentials:
(§1)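 The MTT proliferation assay used MCF-7 or HeLa cells at 2000 per well in DMEM with 10% FBS at 37 °C and 5% CO2, with a 3-day exposure to DMSO-dissolved analogues diluted in medium. Compounds were tested up to the top concentration. A490 at that concentration is reported as percent of the absorbance of untreated cells.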

In another assay the test system is HeLa. As to the kind of experiment: Cytotoxicity against human HeLa cells at 50 uM after 72 hrs by MTT assay. It counts as functional, cell-based. The procedure, abridged:
as §1

What is called IC50 is the concentration at which inhibition is half-maximal. Turning to `C[C@@H]1CC[C@@]2(OC1)O[C@H]1C[C@H]3[C@@H]4CC=C5C[C@@H](O[C@@H]6O[C@H](CO)[C@@H](O[C@@H]7O[C@@H](C)[C@H](O)[C@@H](O)[C@H]7O)[C@H](O)[C@H]6NC(=O)CCCCC6CCSS6)CC[C@]5(C)[C@H]4CC[C@]3(C)[C@H]1[C@@H]2C` (mixture of isomers), the values for the IC50 in the assay with HeLa (human) and in the assay with MCF7 (human) were 39.9 µM and 18.8 µM, respectively.

As for `C[C@@H]1CC[C@@]2(OC1)O[C@H]1C[C@H]3[C@@H]4CC=C5C[C@@H](O[C@@H]6O[C@H](CO)[C@@H](O)[C@H](O)[C@H]6NC(=O)c6cccc([N+](=O)[O-])c6)CC[C@]5(C)[C@H]4CC[C@]3(C)[C@H]1[C@@H]2C`, the IC50 in the assay on HeLa (human) turned out to be 16.1 µM; in the assay on MCF7 (human), 13.6 µM.

For `C[C@@H]1CC[C@@]2(OC1)O[C@H]1C[C@H]3[C@@H]4CC=C5C[C@@H](O[C@@H]6O[C@H](CO)[C@@H](O)[C@H](O)[C@H]6NC(=O)CCCCC6CCSS6)CC[C@]5(C)[C@H]4CC[C@]3(C)[C@H]1[C@@H]2C` (stereo partly drawn) [ALPHA LIPOYL], the IC50 in the assay with HeLa (human) amounted to 7.3 µM; in the assay on MCF7 (human), 6.9 µM.

On to `C[C@@H]1CC[C@@]2(OC1)O[C@H]1C[C@H]3[C@@H]4CC=C5C[C@@H](O[C@@H]6O[C@H](CO)[C@@H](O)[C@H](O)[C@H]6NC(=O)c6ccccc6)CC[C@]5(C)[C@H]4CC[C@]3(C)[C@H]1[C@@H]2C`, for which the half-inhibitory concentration (IC50) amounted to 18 µM in the assay on HeLa (human) and 19.4 µM in the assay on MCF7 (human).

Turning to `C[C@@H]1CC[C@@]2(OC1)O[C@H]1C[C@H]3[C@@H]4CC=C5C[C@@H](O[C@@H]6O[C@H](CO)[C@@H](O)[C@H](O)[C@H]6NC(=O)c6cc([N+](=O)[O-])cc([N+](=O)[O-])c6)CC[C@]5(C)[C@H]4CC[C@]3(C)[C@H]1[C@@H]2C`, the IC50 with HeLa (human) is 21 µM; with MCF7 (human), 18.7 µM.

Compound `C[C@@H]1CC[C@@]2(OC1)O[C@H]1C[C@H]3[C@@H]4CC=C5C[C@@H](O[C@@H]6O[C@H](CO)[C@@H](O[C@@H]7O[C@@H](C)[C@H](O)[C@@H](O)[C@H]7O)[C@H](O)[C@H]6NC(=O)c6ccccc6)CC[C@]5(C)[C@H]4CC[C@]3(C)[C@H]1[C@@H]2C` registered an Activity with MCF7 of 68%. The result in the assay on HeLa was inactive. Also, the IC50 in the assay on MCF7 (human) is greater than 50 µM.

For `C[C@@H]1CC[C@@]2(OC1)O[C@H]1C[C@H]3[C@@H]4CC=C5C[C@@H](O[C@@H]6O[C@H](CO)[C@@H](O[C@@H]7O[C@@H](C)[C@H](O)[C@@H](O)[C@H]7O)[C@H](O)[C@H]6NC(=O)c6cccc([N+](=O)[O-])c6)CC[C@]5(C)[C@H]4CC[C@]3(C)[C@H]1[C@@H]2C`, the IC50 with HeLa (human) is 39.4 µM; in the assay with MCF7 (human) it was 22.8 µM.

As for `C[C@@H]1CC[C@@]2(OC1)O[C@H]1C[C@H]3[C@@H]4CC=C5C[C@@H](O[C@@H]6O[C@H](CO)[C@@H](O[C@@H]7O[C@@H](C)[C@H](O)[C@@H](O)[C@H]7O)[C@H](O)[C@H]6NC(=O)c6cc([N+](=O)[O-])cc([N+](=O)[O-])c6)CC[C@]5(C)[C@H]4CC[C@]3(C)[C@H]1[C@@H]2C`, the result in the assay with HeLa was inactive. Moreover, the IC50 with MCF7 (human) came to 39.5 µM.

In the case of `COc1cccc2c1C(=O)c1c(O)c3c(c(O)c1C2=O)C[C@@](O)(C(=O)CO)C[C@@H]3O[C@H]1C[C@H](N)[C@H](O)[C@H](C)O1` [DOXORUBICIN], the IC50 turned out to be 1.03 µM in the assay on HeLa (human) and 0.73 µM with MCF7 (human).
